In ChEMBL document CHEMBL1938334, “Quinoline tricyclic derivatives. Design, synthesis and evaluation of the antiviral activity of three new classes of RNA-dependent RNA polymerase inhibitors” (Bioorg Med Chem, 2011):

System: Human orthopneumovirus
Assay: Antiviral activity against Human respiratory syncytial virus A2 infected in african green monkey Vero 76 cells assessed as reduction of virus-induced plaque formation after 5 days using crystal violet staining
Type: functional, organism-based
Conditions: 120 h
Compound `Clc1c2ncccc2cc2nc(CBr)c(CBr)nc12` has an EC50 greater than 100 µM.
In the case of `O=c1[nH]c2c(Cl)c3ncccc3cc2nc1-c1ccccc1`, the EC50 is reported as greater than 100 µM.

System: Human immunodeficiency virus 1
Assay: Antiviral activity against HIV1 3B infected in human MT4 cells assessed as inhibition of virus-induced cytopathogenicity after 4 days by MTT assay
Type: functional, organism-based
Conditions: Human immunodeficiency virus 1, 3B, MT4, 96 h
Method in brief: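 MT-4 cells (1×10^4 per well) were infected with HIV-1 IIIB at 100 CCID50, m.o.i. 0.01, together with serial compound dilutions. Viability was read by MTT after 4 days at 37 °C. EC50 was taken by linear regression versus untreated controls. Mean of three determinations.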
In the case of `Clc1c2ncccc2cc2nc(CBr)c(CBr)nc12`, the EC50 is reported as greater than 16 µM.
`O=c1[nH]c2c(Cl)c3ncccc3cc2nc1-c1ccccc1` gave an EC50 greater than 61 µM.

System: not listed separately
Assay: Cytotoxicity against MDBK cells after 48 to 96 hrs by MTT assay
Type: cell-based, Bos taurus
Conditions: cattle
Method in brief: (§1)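 MDBK seeded at 6×10^5 and BHK at 1×10^6 cells/mL in MEM-Earle's with L-glutamine, 1 mM pyruvate, kanamycin, plus 10% horse serum (MDBK) or 10% FBS (BHK). Cells were grown at 37 °C, 5% CO2 with serial compound dilutions (DMSO stocks diluted in medium). Viability by MTT after 48–96 h. CC50 was taken by linear regression versus untreated controls; three independent determinations.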
Compound `Clc1c2ncccc2cc2nc(CBr)c(CBr)nc12` has a CC50 of 20 µM.
`O=c1[nH]c2c(Cl)c3ncccc3cc2nc1-c1ccccc1` showed a CC50 greater than 100 µM.

System: Reovirus sp.
Assay: Antiviral activity against Reovirus type-1 3651 infected in hamster BHK21 cells assessed as inhibition of virus-induced cytopathogenicity after 3 to 4 days by MTT assay
Type: functional, organism-based
Conditions: Reovirus sp., 3651, BHK-21
Method in brief: (§2)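 Host cells were seeded in 96-well plates at 3×10^4 cells/well (MDBK) or 5×10^4 cells/well (BHK-21) and grown to confluent monolayers overnight. They were infected at m.o.i. 0.01 in maintenance MEM with 0.5% inactivated FBS. Serial compound dilutions were added after 1 h. Viability was read by MTT after 3–4 days at 37 °C. EC50 was taken by linear regression against untreated controls. Mean of three determinations.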
With `Clc1c2ncccc2cc2nc(CBr)c(CBr)nc12` the EC50 was greater than 100 µM.
Work on `O=c1[nH]c2c(Cl)c3ncccc3cc2nc1-c1ccccc1` yielded an EC50 of 100 µM.

System: not listed separately
Assay: Antiviral activity against Vaccinia virus Lister Elstree infected in african green monkey Vero 76 cells assessed as reduction of virus-induced plaque formation after 3 days using crystal violet staining
Type: functional, cell-based
Conditions: 72 h
Work on `Clc1c2ncccc2cc2nc(CBr)c(CBr)nc12` yielded an EC50 greater than 100 µM.
Compound `O=c1[nH]c2c(Cl)c3ncccc3cc2nc1-c1ccccc1` has an EC50 of 39 µM.

System: not listed separately
Assay: Antiviral activity against Bovine viral diarrhea virus 1-NADL infected in MDBK cells assessed as inhibition of virus-induced cytopathogenicity after 3 to 4 days by MTT assay
Type: functional, cell-based
Conditions: Bovine viral diarrhea virus isolates and strains
Method in brief: as §2
In the case of `Clc1c2ncccc2cc2nc(CBr)c(CBr)nc12`, the EC50 is reported as greater than 20 µM.
With `O=c1[nH]c2c(Cl)c3ncccc3cc2nc1-c1ccccc1` the EC50 was 5 µM.

System: Human alphaherpesvirus 1
Assay: Antiviral activity against Human herpesvirus 1 strain KOS infected in african green monkey Vero 76 cells assessed as reduction of virus-induced plaque formation after 3 days using crystal violet staining
Type: functional, organism-based
Conditions: Human alphaherpesvirus 1, KOS, 72 h
`Clc1c2ncccc2cc2nc(CBr)c(CBr)nc12` gave an EC50 greater than 100 µM.
For `O=c1[nH]c2c(Cl)c3ncccc3cc2nc1-c1ccccc1`, the EC50 was greater than 100 µM.

System: not listed separately
Assay: Cytotoxicity against BHK21 cells after 48 to 96 hrs by MTT assay
Type: cell-based, Mesocricetus auratus, BHK-21
Conditions: hamster
Method in brief: as §1
`Clc1c2ncccc2cc2nc(CBr)c(CBr)nc12` gave a CC50 greater than 100 µM.
For `O=c1[nH]c2c(Cl)c3ncccc3cc2nc1-c1ccccc1`, the CC50 was greater than 100 µM.

System: not listed separately
Assay: Cytotoxicity against human MT4 cells after 96 hrs by MTT assay
Type: cell-based
Conditions: not given
Method in brief: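 Exponentially growing MT-4 cells seeded at 1×10^5 cells/mL in RPMI-1640 with 10% FBS, penicillin and streptomycin. Incubated with serial compound dilutions at 37 °C, 5% CO2 for 96 h; viability by MTT. CC50 by linear regression relative to untreated controls; mean of three independent determinations.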
Compound `Clc1c2ncccc2cc2nc(CBr)c(CBr)nc12` has a CC50 at 96 h of 16 µM.
In the case of `O=c1[nH]c2c(Cl)c3ncccc3cc2nc1-c1ccccc1`, the CC50 at 96 h is reported as 61 µM.

System: Poliovirus 1
Assay: Antiviral activity against Human poliovirus 1 strain Sabin Chat infected in african green monkey Vero 76 cells assessed as virus-induced reduction of plaque formation after 2 days using crystal violet staining
Type: functional, cell-based
Conditions: Enterovirus C, 48 h
`Clc1c2ncccc2cc2nc(CBr)c(CBr)nc12` gave an EC50 greater than 100 µM.
`O=c1[nH]c2c(Cl)c3ncccc3cc2nc1-c1ccccc1` showed an EC50 greater than 100 µM.

System: Coxsackievirus B5
Assay: Antiviral activity against Human coxsackievirus B5 Ohio-1 infected in african green monkey Vero 76 cells assessed as reduction of virus-induced plaque formation after 3 days using crystal violet staining
Type: functional, organism-based
Conditions: Enterovirus B, Ohio-1, Vero, 72 h
`Clc1c2ncccc2cc2nc(CBr)c(CBr)nc12` showed an EC50 greater than 100 µM.
Work on `O=c1[nH]c2c(Cl)c3ncccc3cc2nc1-c1ccccc1` yielded an EC50 greater than 100 µM.

System: not listed separately
Assay: Cytotoxicity against african green monkey Vero 76 cells after 48 to 96 hrs by crystal violet staining
Type: cell-based
Conditions: chlorocebus sabaeus
Method in brief: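 Vero-76 cells were seeded at 4×10^5 cells/mL in D-MEM with L-glutamine, kanamycin and 10% FBS, then exposed to serial compound dilutions at 37 °C, 5% CO2 for 48–96 h. Viability was read by crystal violet staining. 50% cytotoxic concentration by linear regression relative to untreated controls; mean of three independent determinations.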
In the case of `Clc1c2ncccc2cc2nc(CBr)c(CBr)nc12`, the CC50 is reported as greater than 100 µM.
Work on `O=c1[nH]c2c(Cl)c3ncccc3cc2nc1-c1ccccc1` yielded a CC50 greater than 100 µM.

System: Yellow fever virus
Assay: Antiviral activity against Yellow fever virus 17D Stamaril Pasteur J07B01 infected in hamster BHK21 cells assessed as inhibition of virus-induced cytopathogenicity after 3 to 4 days by MTT assay
Type: functional, cell-based
Conditions: Stamaril Pasteur J07B01, BHK-21
Method in brief: as §2
In the case of `Clc1c2ncccc2cc2nc(CBr)c(CBr)nc12`, the EC50 is reported as greater than 100 µM.
`O=c1[nH]c2c(Cl)c3ncccc3cc2nc1-c1ccccc1` showed an EC50 greater than 100 µM.

System: Vesicular stomatitis Indiana virus
Assay: Antiviral activity against clinical isolate Vesicular stomatitis Indiana virus infected in african green monkey Vero 76 cells assessed as reduction of virus-induced plaque formation after 2 days using crystal violet staining
Type: functional, organism-based
Conditions: 48 h
Compound `Clc1c2ncccc2cc2nc(CBr)c(CBr)nc12` has an EC50 greater than 100 µM.
With `O=c1[nH]c2c(Cl)c3ncccc3cc2nc1-c1ccccc1` the EC50 was 100 µM.
